Results as given in ChEMBL document CHEMBL1122299, “Potential cerebral perfusion agents: synthesis and evaluation of a radioiodinated vinylalkylbarbituric acid analogue” (J Med Chem, 1983).

Key:
Rattus norvegicus [1] = experiment: Distribution of radioactivity in blood of rats at 1 day after an intravenous injection; Value expressed as mean % injected dose, Range- 0.03-0.03; assay type: ADME, organism-based; conditions: in vivo, 24 h
Outline: (§1)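 Female Fischer 344 rats (10–12 wk, 170–200 g; food and water ad libitum) under ether received 7.95 μCi 125I-labeled agent (sp act ~155 mCi/mmol) in pH 7.4 phosphate buffer, filtered, via lateral tail vein. Four rats per time point (2 min–1 day). Killed by cervical fracture under ether; organs excised, saline-rinsed, blotted, weighed, gamma-counted; mean % injected dose/g with range.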

Rattus norvegicus [2] = experiment: Distribution of radioactivity in blood of rats at 1 hr after an intravenous injection; Value expressed as mean % injected dose, Range-0.9-1.03; assay type: ADME, organism-based; conditions: in vivo; outline: as §1
Rattus norvegicus [3] = experiment: Distribution of radioactivity in blood of rats at 2 mins after an intravenous injection; Value expressed as mean % injected dose, Range = 0.88-1.15; assay type: ADME, organism-based; conditions: in vivo; outline: as §1
Rattus norvegicus [4] = experiment: Distribution of radioactivity in blood of rats at 2 hr after an intravenous injection; Value expressed as mean % injected dose, Range = 0.71-0.87; assay type: ADME, organism-based; conditions: in vivo; outline: as §1
Rattus norvegicus [5] = experiment: Distribution of radioactivity in lung tissue of rats at 30 mins after an intravenous injection; Value expressed as mean % injected dose, Range- 0.65-0.87; assay type: ADME, organism-based; conditions: in vivo, 0.5 h; outline: as §1
Rattus norvegicus [6] = experiment: Distribution of radioactivity in lung tissue of rats at 4 hr after an intravenous injection; Value expressed as mean % injected dose, Range- 0.28-0.31; assay type: ADME, organism-based; conditions: in vivo; outline: as §1
Rattus norvegicus [7] = experiment: Distribution of radioactivity in lung tissue of rats at 5 mins after an intravenous injection; Value expressed as mean % injected dose, Range- 0.98-1.22; assay type: ADME, organism-based; conditions: in vivo; outline: as §1
Rattus norvegicus [8] = experiment: Distribution of radioactivity in thyroid tissue of rats at 1 day after an intravenous injection; Value expressed as mean % injected dose, Range- 406-499; assay type: ADME, organism-based, Thyroid gland; conditions: in vivo, 24 h; outline: as §1
Rattus norvegicus [9] = experiment: Distribution of radioactivity in thyroid tissue of rats at 2 mins after an intravenous injection; Value expressed as mean % injected dose, Range- 6.65-8.0.8; assay type: ADME, organism-based, Thyroid gland; conditions: in vivo; outline: as §1
Rattus norvegicus [10] = experiment: Distribution of radioactivity in thyroid tissue of rats at 2 hr after an intravenous injection; Value expressed as mean % injected dose, Range- 92-159; assay type: ADME, organism-based, Thyroid gland; conditions: in vivo; outline: as §1
Rattus norvegicus [11] = experiment: Distribution of radioactivity in thyroid tissue of rats at 30 mins after an intravenous injection; Value expressed as mean % injected dose, Range- 18.74-30.84; assay type: ADME, organism-based, Thyroid gland; conditions: in vivo, 0.5 h; outline: as §1
Rattus norvegicus [12] = experiment: Distribution of radioactivity in thyroid tissue of rats at 4 hr after an intravenous injection; Value expressed as mean % injected dose, Range- 156-207; assay type: ADME, organism-based, Thyroid gland; conditions: in vivo; outline: as §1
Rattus norvegicus [13] = experiment: Ratio between the distribution of radioactivity of brain to that of blood tissue of rats at 1 day after an intravenous administration; assay type: ADME, organism-based; conditions: 24 h
Outline: (§2)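 Same rats (four per time point, 2 min–1 day) after a 7.95 μCi tail-vein dose of 125I-labeled agent in pH 7.4 phosphate buffer. Brain and blood were excised, weighed and gamma-counted as % injected dose/g. The ratio compares brain to blood radioactivity and is reported as a mean.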

Rattus norvegicus [14] = experiment: Ratio between the distribution of radioactivity of brain to that of blood tissue of rats at 1 hr after an intravenous administration; assay type: ADME, organism-based; outline: as §2
Rattus norvegicus [15] = experiment: Ratio between the distribution of radioactivity of brain to that of blood tissue of rats at 2 hr after an intravenous administration; assay type: ADME, organism-based; outline: as §2
Rattus norvegicus [16] = experiment: Ratio between the distribution of radioactivity of brain to that of blood tissue of rats at 2 min after an intravenous administration; assay type: ADME, organism-based; outline: as §2
Rattus norvegicus [17] = experiment: Ratio between the distribution of radioactivity of brain to that of blood tissue of rats at 30 min after an intravenous administration; assay type: ADME, organism-based; conditions: 0.5 h; outline: as §2
Rattus norvegicus [18] = experiment: Ratio between the distribution of radioactivity of brain to that of blood tissue of rats at 4 hr after an intravenous administration; assay type: ADME, organism-based; outline: as §2
Rattus norvegicus [19] = experiment: Ratio between the distribution of radioactivity of brain to that of blood tissue of rats at 5 min after an intravenous administration; assay type: ADME, organism-based; outline: as §2
Rattus norvegicus [20] = experiment: Distribution of radioactivity in thyroid tissue of rats at 5 mins after an intravenous injection; Value expressed as mean % injected dose, Range- 6.19-7.22; assay type: ADME, organism-based, Thyroid gland; conditions: in vivo; outline: as §1
Rattus norvegicus [21] = experiment: Distribution of radioactivity in heart tissue of rats at 4 hr after an intravenous injection; Value expressed as mean % injected dose, Range- 0.16-0.2; assay type: ADME, organism-based; conditions: in vivo; outline: as §1
Rattus norvegicus [22] = experiment: Distribution of radioactivity in heart tissue of rats at 5 mins after an intravenous injection; Value expressed as mean % injected dose, Range- 1.13-1.29; assay type: ADME, organism-based; conditions: in vivo; outline: as §1
Rattus norvegicus [23] = experiment: Distribution of radioactivity in liver tissue of rats at 1 day after an intravenous injection; Value expressed as mean % injected dose, Range- 0.02-0.02; assay type: ADME, organism-based; conditions: in vivo, 24 h; outline: as §1
Rattus norvegicus [24] = experiment: Distribution of radioactivity in liver tissue of rats at 1 hr after an intravenous injection; Value expressed as mean % injected dose, Range- 0.71-0.93; assay type: ADME, organism-based; conditions: in vivo; outline: as §1
Rattus norvegicus [25] = experiment: Distribution of radioactivity in liver tissue of rats at 2 mins after an intravenous injection; Value expressed as mean % injected dose, Range- 2.91-3.53; assay type: ADME, organism-based; conditions: in vivo; outline: as §1
Rattus norvegicus [26] = experiment: Distribution of radioactivity in liver tissue of rats at 2 hr after an intravenous injection; Value expressed as mean % injected dose, Range- 0.42-0.62; assay type: ADME, organism-based; conditions: in vivo; outline: as §1
Rattus norvegicus [27] = experiment: Distribution of radioactivity in liver tissue of rats at 30 mins after an intravenous injection; Value expressed as mean % injected dose, Range- 0.97-1.41; assay type: ADME, organism-based; conditions: in vivo, 0.5 h; outline: as §1
Rattus norvegicus [28] = experiment: Distribution of radioactivity in liver tissue of rats at 4 hr after an intravenous injection; Value expressed as mean % injected dose, Range- 0.19-0.23; assay type: ADME, organism-based; conditions: in vivo; outline: as §1
Rattus norvegicus [29] = experiment: Distribution of radioactivity in liver tissue of rats at 5 mins after an intravenous injection; Value expressed as mean % injected dose, Range- 2.49-2.82; assay type: ADME, organism-based; conditions: in vivo; outline: as §1
Rattus norvegicus [30] = experiment: Distribution of radioactivity in lung tissue of rats at 1 day after an intravenous injection; Value expressed as mean % injected dose, Range- 0.02-0.03; assay type: ADME, organism-based; conditions: in vivo, 24 h; outline: as §1
Rattus norvegicus [31] = experiment: Distribution of radioactivity in lung tissue of rats at 2 mins after an intravenous injection; Value expressed as mean % injected dose, Range- 1.17-1.42; assay type: ADME, organism-based; conditions: in vivo; outline: as §1
Rattus norvegicus [32] = experiment: Distribution of radioactivity in lung tissue of rats at 2 hr after an intravenous injection; Value expressed as mean % injected dose, Range- 0.47-0.58; assay type: ADME, organism-based; conditions: in vivo; outline: as §1
Rattus norvegicus [33] = experiment: Distribution of radioactivity in blood of rats at 30 mins after an intravenous injection; Value expressed as mean % injected dose, Range = 0.68-1.03; assay type: ADME, organism-based; conditions: in vivo, 0.5 h; outline: as §1
Rattus norvegicus [34] = experiment: Distribution of radioactivity in blood of rats at 4 hr after an intravenous injection; Value expressed as mean % injected dose, Range- 0.45-0.48; assay type: ADME, organism-based; conditions: in vivo; outline: as §1
Rattus norvegicus [35] = experiment: Distribution of radioactivity in blood of rats at 5 mins after an intravenous injection; Value expressed as mean % injected dose, Range-0.81-1; assay type: ADME, organism-based; conditions: in vivo; outline: as §1
Rattus norvegicus [36] = experiment: Distribution of radioactivity in brain tissue of rats at 1 day after an intravenous injection; Value expressed as mean % injected dose, Range- 0.007-0.008; assay type: ADME, organism-based; conditions: in vivo, 24 h; outline: as §1
Rattus norvegicus [37] = experiment: Distribution of radioactivity in brain tissue of rats at 1 hr after an intravenous injection; Value expressed as mean % injected dose, Range- 0.18-0.22; assay type: ADME, organism-based; conditions: in vivo; outline: as §1
Rattus norvegicus [38] = experiment: Distribution of radioactivity in brain tissue of rats at 2 mins after an intravenous injection; Value expressed as mean % injected dose, Range- 0.77-0.97; assay type: ADME, organism-based; conditions: in vivo; outline: as §1
Rattus norvegicus [39] = experiment: Distribution of radioactivity in brain tissue of rats at 2 hr after an intravenous injection; Value expressed as mean % injected dose, Range- 0.08-0.13; assay type: ADME, organism-based; conditions: in vivo; outline: as §1
Rattus norvegicus [40] = experiment: Distribution of radioactivity in brain tissue of rats at 30 mins after an intravenous injection; Value expressed as mean % injected dose, Range- 0.25-0.37; assay type: ADME, organism-based; conditions: in vivo, 0.5 h; outline: as §1
Rattus norvegicus [41] = experiment: Distribution of radioactivity in brain tissue of rats at 4 hr after an intravenous injection; Value expressed as mean % injected dose, Range- 0.03-0.04; assay type: ADME, organism-based; conditions: in vivo; outline: as §1
Rattus norvegicus [42] = experiment: Distribution of radioactivity in brain tissue of rats at 5 mins after an intravenous injection; Value expressed as mean % injected dose, Range- 0.74-0.94; assay type: ADME, organism-based; conditions: in vivo; outline: as §1
Rattus norvegicus [43] = experiment: Distribution of radioactivity in heart tissue of rats at 1 day after an intravenous injection; Value expressed as mean % injected dose, Range- 0.02-0.02; assay type: ADME, organism-based; conditions: in vivo, 24 h; outline: as §1
Rattus norvegicus [44] = experiment: Distribution of radioactivity in heart tissue of rats at 1 hr after an intravenous injection; Value expressed as mean % injected dose, Range- 0.5-0.63; assay type: ADME, organism-based; conditions: in vivo; outline: as §1
Rattus norvegicus [45] = experiment: Distribution of radioactivity in heart tissue of rats at 2 mins after an intravenous injection; Value expressed as mean % injected dose, Range- 1.35-1.55; assay type: ADME, organism-based; conditions: in vivo; outline: as §1
Rattus norvegicus [46] = experiment: Distribution of radioactivity in heart tissue of rats at 2 hr after an intravenous injection; Value expressed as mean % injected dose, Range- 0.24-0.38; assay type: ADME, organism-based; conditions: in vivo; outline: as §1
Rattus norvegicus [47] = experiment: Distribution of radioactivity in heart tissue of rats at 30 mins after an intravenous injection; Value expressed as mean % injected dose, Range- 0.55-0.82; assay type: ADME, organism-based; conditions: in vivo, 0.5 h; outline: as §1
Rattus norvegicus [48] = experiment: Distribution of radioactivity in lung tissue of rats at 1 hr after an intravenous injection; Value expressed as mean % injected dose, Range- 0.66-0.77; assay type: ADME, organism-based; conditions: in vivo; outline: as §1

Structure (SMILES): CCC1(CCC/C=C/I)C(=O)NC(=O)NC1=O
- Activity (Rattus norvegicus [1]): 0.03
- Activity (Rattus norvegicus [2]): 0.97
- Activity (Rattus norvegicus [3]): 1
- Activity (Rattus norvegicus [4]): 0.76
- Activity (Rattus norvegicus [5]): 0.79
- Activity (Rattus norvegicus [6]): 0.29
- Activity (Rattus norvegicus [7]): 1.08
- Activity (Rattus norvegicus [8]): 434
- Activity (Rattus norvegicus [9]): 7.64
- Activity (Rattus norvegicus [10]): 130
- Activity (Rattus norvegicus [11]): 26.16
- Activity (Rattus norvegicus [12]): 178
- Ratio (Rattus norvegicus [13]): 0.26
- Ratio (Rattus norvegicus [14]): 0.2
- Ratio (Rattus norvegicus [15]): 0.14
- Ratio (Rattus norvegicus [16]): 0.83
- Ratio (Rattus norvegicus [17]): 0.36
- Ratio (Rattus norvegicus [18]): 0.07
- Ratio (Rattus norvegicus [19]): 0.91
- Activity (Rattus norvegicus [20]): 6.84
- Activity (Rattus norvegicus [21]): 0.18
- Activity (Rattus norvegicus [22]): 1.23
- Activity (Rattus norvegicus [23]): 0.02
- Activity (Rattus norvegicus [24]): 0.82
- Activity (Rattus norvegicus [25]): 3.19
- Activity (Rattus norvegicus [26]): 0.5
- Activity (Rattus norvegicus [27]): 1.21
- Activity (Rattus norvegicus [28]): 0.21
- Activity (Rattus norvegicus [29]): 2.69
- Activity (Rattus norvegicus [30]): 0.02
- Activity (Rattus norvegicus [31]): 1.31
- Activity (Rattus norvegicus [32]): 0.52
- Activity (Rattus norvegicus [33]): 0.92
- Activity (Rattus norvegicus [34]): 0.46
- Activity (Rattus norvegicus [35]): 0.9
- Activity (Rattus norvegicus [36]): 0.007
- Activity (Rattus norvegicus [37]): 0.19
- Activity (Rattus norvegicus [38]): 0.83
- Activity (Rattus norvegicus [39]): 0.1
- Activity (Rattus norvegicus [40]): 0.33
- Activity (Rattus norvegicus [41]): 0.03
- Activity (Rattus norvegicus [42]): 0.82
- Activity (Rattus norvegicus [43]): 0.02
- Activity (Rattus norvegicus [44]): 0.56
- Activity (Rattus norvegicus [45]): 1.49
- Activity (Rattus norvegicus [46]): 0.33
- Activity (Rattus norvegicus [47]): 0.71
- Activity (Rattus norvegicus [48]): 0.72
